By IC50 is commonly meant the point on the concentration scale where inhibition reaches its midpoint.

Assay [1] is described as follows: Cytotoxicity against human PC3 cells assessed as growth inhibition after 96 hrs by SRB assay. Format: functional, cell-based. The conditions noted are these: PC-3, 96 h. A digest of the protocol:
(§1)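 SRB viability assay. Cells are seeded for 24 h, then exposed for 96 h to a concentration series from 20 mM DMSO stocks, with a DMSO control. Cells are fixed in 50% TCA (2 h, 4 °C), stained with 0.4% SRB for 10 min and washed with 1% acetic acid. Bound dye is dissolved in 10 mM Tris base and read at 515 nm. IC50 is averaged from at least 3 independent experiments. SI is IC50 in HAF divided by IC50 in the cancer line.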
(In general: In SRB staining, fixed cells bind dye roughly in proportion to their protein.)

Assay [2] has as its system HT-29. As to the kind of experiment: Cytotoxicity against human HT-29 cells assessed as growth inhibition after 96 hrs by SRB assay. The format is functional, cell-based. The conditions noted are these: HT-29, 96 h. A digest of the protocol:
as §1

The test system of assay [3] is MCF7. Kind of assay: Cytotoxicity against human MCF7 cells assessed as growth inhibition after 96 hrs by SRB assay. The settings on record: MCF7, 96 h. The format is functional, cell-based. A digest of the protocol:
as §1

For assay [4], the system named is DU-145. Kind of assay: Cytotoxicity against human DU145 cells assessed as growth inhibition after 96 hrs by SRB assay. The conditions noted are these: DU-145, 96 h. Format: functional, cell-based. Put shortly:
as §1

A short description of assay [5]: Cytotoxicity against human HCT116 cells assessed as growth inhibition after 96 hrs by SRB assay. Format: functional, cell-based. The conditions noted are these: HCT-116, 96 h. Put shortly:
as §1

In assay [6] the test system is 4T1. As to the kind of experiment: Cytotoxicity against mouse 4T1 cells assessed as growth inhibition after 96 hrs by SRB assay. Format: functional, cell-based. The settings on record: 4T1, 96 h. Put shortly: as §1
Assay [7] relates to MDA-MB-231. Kind of assay: Cytotoxicity against human MDA-MB-231 cells assessed as growth inhibition after 96 hrs by SRB assay. The conditions noted are these: MDA-MB-231, 96 h. Format: functional, cell-based. A digest of the protocol:
as §1

In assay [8] the test system is T47D. As to the kind of experiment: Cytotoxicity against human T47D cells assessed as growth inhibition after 96 hrs by SRB assay. Format: functional, cell-based. Put shortly:
as §1

Assay [9] in a line: Cytotoxicity against human MCF7/ADR cells assessed as growth inhibition after 96 hrs by SRB assay. The format is functional, cell-based. The settings on record: NCI/ADR-RES. A digest of the protocol: as §1
Assay [10] can be described thus: Cytotoxicity against HAF assessed as growth inhibition after 96 hrs by SRB assay. The settings on record: Homo sapiens. A digest of the protocol: as §1

With `C=C(C)[C@@H]1CC[C@]2(C(=O)O)CC[C@]3(C)[C@H](CC[C@@H]4[C@@]5(C)CC[C@H](NC(=O)C6CCCCN6)C(C)(C)[C@@H]5CC[C@]43C)[C@@H]12` (stereo partly drawn), the IC50 in assay [1] is over 25 µM; in assay [2] it was 20.1 µM; in assay [3], 4.81 µM; in assay [4], 7.31 µM; in assay [5] it was 11.4 µM; in assay [6], 7.87 µM. In addition, the IC50 in assay [7] turned out to be 10.6 µM; in assay [8] it was 6.49 µM.
For the molecule `COc1cccc2c1C(=O)c1c(O)c3c(c(O)c1C2=O)C[C@@](O)(C(=O)CO)C[C@@H]3O[C@H]1C[C@H](N)[C@H](O)[C@H](C)O1` [DOXORUBICIN], the IC50 in [9] was 9.26 µM; in assay [10], 0.016 µM.
With `C=C(C)[C@@H]1CC[C@]2(C(=O)O)CC[C@]3(C)[C@H](CC[C@@H]4[C@@]5(C)CC[C@H](NC(=O)c6cnc(C)cn6)C(C)(C)[C@@H]5CC[C@]43C)[C@@H]12`, the IC50 in assay [1], in assay [2], in [3], in assay [4], in [5] and in [6] was over 25 µM in each case. For the same molecule, the IC50 in assay [7] and in assay [8] was over 25 µM in each case.
Consider `C=C(C)[C@@H]1CC[C@]2(C(=O)O)CC[C@]3(C)[C@H](CC[C@@H]4[C@@]5(C)CC[C@H](NC(=O)C6CCCN6)C(C)(C)[C@@H]5CC[C@]43C)[C@@H]12` (stereo partly drawn), for which the IC50 in [1] worked out at 20.3 µM; in assay [2] it was 18.8 µM; in assay [3], 15.2 µM; in assay [4], 11 µM; in assay [5] it was 17.5 µM; in assay [6], 8.03 µM. For the same molecule, the IC50 in assay [7] came out at 12.8 µM; in assay [8] it was 11 µM.
As to `C=C(C)[C@@H]1CC[C@]2(C(=O)O)CC[C@]3(C)[C@H](CC[C@@H]4[C@@]5(C)CC[C@H](NC(=O)c6cccnc6Cl)C(C)(C)[C@@H]5CC[C@]43C)[C@@H]12`, the IC50 in [1] is over 25 µM; in assay [2] it was over 25 µM; in assay [3], over 25 µM; in assay [4] it was over 25 µM; in [5], over 25 µM; in assay [6], 16.1 µM. Also, the IC50 in assay [7] is over 25 µM; in [8], 17.7 µM.
`C=C(C)[C@@H]1CC[C@]2(C(=O)O)CC[C@]3(C)[C@H](CC[C@@H]4[C@@]5(C)CC[C@H](NC(=O)c6ccncc6)C(C)(C)[C@@H]5CC[C@]43C)[C@@H]12`: the IC50 in assay [1], in [2], in [3], in [4], in assay [5] and in [6] was over 25 µM throughout. For the same molecule, the IC50 in assay [7] and in [8] was over 25 µM in each case.
Take `C=C(C)[C@@H]1CC[C@]2(C(=O)O)CC[C@]3(C)[C@H](CC[C@@H]4[C@@]5(C)CC[C@H](NC(=O)c6cccnc6)C(C)(C)[C@@H]5CC[C@]43C)[C@@H]12`: the IC50 in [1], in [2], in assay [3], in assay [4], in assay [5] and in assay [6] was over 25 µM in each case. In addition, the IC50 in assay [7] and in assay [8] was over 25 µM throughout.
Take `C=C(C)[C@@H]1CC[C@]2(C(=O)O)CC[C@]3(C)[C@H](CC[C@@H]4[C@@]5(C)CC[C@H](NC(=O)c6cnccn6)C(C)(C)[C@@H]5CC[C@]43C)[C@@H]12`: the IC50 in [1], in assay [2], in assay [3], in [4], in assay [5] and in assay [6] was over 25 µM each time. Also, the 50% inhibitory concentration (IC50) in assay [7] and in assay [8] was over 25 µM in each case.

For the origin of these results see ChEMBL document CHEMBL3414486, “Synthesis of heterocycle-modified betulinic acid derivatives as antitumor agents” (Eur J Med Chem, 2015).
